Data set [1] can be described thus: Apparent permeability across apical to basolateral side in human Caco2 cells at 10 uM after 45 to 120 mins by ultraperformance LC/MS/MS method. The following applies: Caco-2.
The nature of data set [2]: Prodrug conversion in human plasma assessed as esterase-mediated metabolite formation after 4 hrs. The class given is ADME, cell-free.
The nature of data set [3]: Prodrug conversion in rat hepatocytes assessed as esterase-mediated 3-((3-(2-(2-(Aminomethyl)-5-chlorobenzylamino)-2-oxoethyl)-4-methyl-2-oxo-5,6-dihydropyridin-1(2H)-ylamino)methyl)benzoic acid formation at 4 uM after 40 mins by ultraperformance liquid chromatographic method. The class given is ADME, cell-based.
The nature of data set [4]: Solubility of the compound in phosphate buffer at pH 7.4 at 25 degC after 24 hrs by ultraperformance LC/MS/MS method.
Data set [5] is described as follows: physchem. The following applies: 1-octanol/phosphate buffer, pH 7.4.
Data set [6] in a line: Efflux ratio of apparent permeability across basolateral to apical over apical to basolateral side in human Caco2 cells at 10 uM after 45 to 120 mins by ultraperformance LC/MS/MS method. Conditions: Caco-2.
A short description of data set [7]: Prodrug conversion in human liver microsomes assessed as 3-((3-(2-(2-(Aminomethyl)-5-chlorobenzylamino)-2-oxoethyl)-4-methyl-2-oxo-5,6-dihydropyridin-1(2H)-ylamino)methyl)benzoic acid formation in absence of NADPH. The data set is classed as ADME, Microsome.
Data set [8] can be described thus: Prodrug conversion in human liver microsomes assessed as 3-((3-(2-(2-(Aminomethyl)-5-chlorobenzylamino)-2-oxoethyl)-4-methyl-2-oxo-5,6-dihydropyridin-1(2H)-ylamino)methyl)benzoic acid formation in presence of NADPH. The class given is ADME, Microsome.
The target of data set [9] is Coagulation factor IX (Homo sapiens, UniProt P00740). The data set can be described thus: Inhibition of human F9a using pefachrome F9a as substrate preincubated for 300 secs followed by substrate addition measured after 40 mins.
Sequence of Coagulation factor IX (P00740 47-191 limits assumed): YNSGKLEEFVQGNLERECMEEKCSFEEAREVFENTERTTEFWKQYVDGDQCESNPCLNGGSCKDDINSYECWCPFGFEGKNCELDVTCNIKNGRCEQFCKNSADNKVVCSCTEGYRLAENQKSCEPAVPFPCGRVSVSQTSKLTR
Sequence of Coagulation factor IX (P00740 227-461 limits assumed): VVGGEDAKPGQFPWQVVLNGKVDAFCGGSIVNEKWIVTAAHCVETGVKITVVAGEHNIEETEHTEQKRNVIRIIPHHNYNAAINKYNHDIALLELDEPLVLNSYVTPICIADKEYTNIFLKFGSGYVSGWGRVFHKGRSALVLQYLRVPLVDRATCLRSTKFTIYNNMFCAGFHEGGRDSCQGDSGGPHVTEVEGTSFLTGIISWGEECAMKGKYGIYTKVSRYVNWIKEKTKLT
The species named for data set [10] is Homo sapiens. Briefly: Selectivity ratio of Ki for human F10a to Ki for human alpha-thrombin.
Data set [11] addresses Coagulation factor X (Homo sapiens, UniProt P00742). Briefly: Inhibition of human F10a using S-2765 as substrate preincubated for 300 secs followed by substrate addition measured after 40 mins. The procedure, abridged:
(§1)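 Human proteases assayed at one substrate concentration with ten inhibitor concentrations at 37 °C, ≤1.3% DMSO, in an enzyme-specific Tris-HCl pH 7.4 buffer. Enzyme and inhibitor preincubated 300 s, then substrate added; absorbance read at 405 nm after 40 min. IC50 converted to Ki by IC50 = Ki(1+S/KM), using KM measured under assay conditions.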

The target of data set [12] is Plasminogen (Homo sapiens, UniProt P00747). The data set can be described thus: Inhibition of human plasmin using S-2366 as substrate preincubated for 300 secs followed by substrate addition measured after 40 mins. The gist of the method: as §1
Sequence of Plasminogen (P00747 97-580 limits assumed): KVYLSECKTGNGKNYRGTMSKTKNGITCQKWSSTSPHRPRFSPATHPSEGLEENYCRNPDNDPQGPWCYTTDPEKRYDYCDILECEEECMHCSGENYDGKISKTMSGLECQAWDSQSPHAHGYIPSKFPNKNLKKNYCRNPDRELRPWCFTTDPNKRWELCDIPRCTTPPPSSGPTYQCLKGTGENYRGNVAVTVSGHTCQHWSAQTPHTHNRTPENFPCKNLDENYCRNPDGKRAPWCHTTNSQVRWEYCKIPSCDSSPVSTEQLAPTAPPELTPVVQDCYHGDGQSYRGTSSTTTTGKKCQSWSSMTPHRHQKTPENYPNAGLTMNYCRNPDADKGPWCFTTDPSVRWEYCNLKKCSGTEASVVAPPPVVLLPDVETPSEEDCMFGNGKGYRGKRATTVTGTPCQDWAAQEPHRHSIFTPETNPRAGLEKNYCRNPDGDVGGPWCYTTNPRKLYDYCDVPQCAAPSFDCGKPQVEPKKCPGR
Sequence of Plasminogen (P00747 581-810 limits assumed): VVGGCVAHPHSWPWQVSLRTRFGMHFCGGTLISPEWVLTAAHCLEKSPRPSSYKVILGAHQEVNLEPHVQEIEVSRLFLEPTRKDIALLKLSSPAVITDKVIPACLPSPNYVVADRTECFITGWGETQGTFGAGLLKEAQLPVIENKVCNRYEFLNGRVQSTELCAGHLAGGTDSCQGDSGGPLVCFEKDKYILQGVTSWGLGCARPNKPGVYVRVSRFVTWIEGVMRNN
The species named for data set [13] is Rattus norvegicus. Briefly: Antithrombotic activity in rat caval vein thrombosis model assessed as prevention of venous thrombosis. The class given is functional, organism-based.
The species named for data set [14] is Homo sapiens. Briefly: Selectivity ratio of Ki for human F11a to Ki for human alpha-thrombin.
Data set [15] in a line: Intrinsic clearance in Sprague-Dawley rat liver microsomes at 1 umol/L after 7 to 30 mins by LC-MS/MS method. The class given is ADME, Microsome. The following applies: read-out: CLH.
The target of data set [16] is Serine protease 1 (Homo sapiens, UniProt P07477). Briefly: Inhibition of human trypsin 1 using S-2222 as substrate preincubated for 300 secs followed by substrate addition measured after 40 mins. The procedure, abridged:
as §1

Data set [17] concerns the target Coagulation factor XI (Homo sapiens, UniProt P03951). The data set can be described thus: Inhibition of human F11a using S-2366 as substrate preincubated for 300 secs followed by substrate addition measured after 40 mins. The procedure, abridged: as §1
For data set [18], the target named is Cytochrome P450 3A4 (Homo sapiens, UniProt P08684). The data set can be described thus: Inhibition of human CYP3A4. The class given is ADME.
Sequence of Cytochrome P450 3A4 (P08684 whole entry): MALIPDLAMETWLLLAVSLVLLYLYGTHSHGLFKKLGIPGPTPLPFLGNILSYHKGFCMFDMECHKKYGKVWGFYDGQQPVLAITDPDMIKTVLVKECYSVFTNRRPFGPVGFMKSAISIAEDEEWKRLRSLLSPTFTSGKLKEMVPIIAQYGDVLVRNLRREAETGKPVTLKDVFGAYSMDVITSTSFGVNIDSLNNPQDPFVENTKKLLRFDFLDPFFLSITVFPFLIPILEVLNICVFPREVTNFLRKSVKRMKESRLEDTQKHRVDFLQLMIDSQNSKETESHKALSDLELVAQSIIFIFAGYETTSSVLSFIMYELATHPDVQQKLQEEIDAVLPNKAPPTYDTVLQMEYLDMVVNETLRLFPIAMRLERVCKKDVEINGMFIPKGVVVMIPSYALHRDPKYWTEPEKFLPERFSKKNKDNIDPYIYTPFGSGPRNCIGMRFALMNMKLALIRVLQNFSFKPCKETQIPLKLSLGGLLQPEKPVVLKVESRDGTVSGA
The species entered for data set [19] is Homo sapiens. Briefly: Selectivity ratio of Ki for human tissue factor/F7a to Ki for human alpha-thrombin.
The nature of data set [20]: Inhibition of human tissue factor/F7a using spectrozyme as substrate preincubated for 300 secs followed by substrate addition measured after 40 mins. The gist of the method: as §1
The subject of data set [21] is Plasma. Briefly: Anticoagulant activity in human citrated plasma assessed as concentration required to double activated partial thromboplastin time after 3 mins by coagulation analyser. The class given is functional, cell-free. The following applies: 0.05 h.
The species named for data set [22] is Homo sapiens. The data set can be described thus: Selectivity ratio of Ki for human F9a to Ki for human alpha-thrombin.
In data set [23] the target is Thrombin & trypsin (Homo sapiens) (UniProt P00734+P07477+P07478+P35030). The data set can be described thus: Selectivity ratio of Ki for human trypsin 1 to Ki for human alpha-thrombin. The class given is protein assay.
The target in data set [24] is Prothrombin (Homo sapiens, UniProt P00734). The data set can be described thus: Inhibition of human alpha-thrombin using S-2366 as substrate after 40 mins.
Data set [25] is filed under the species Homo sapiens. The data set can be described thus: Selectivity ratio of Ki for human plasmin to Ki for human alpha-thrombin.
The nature of data set [26]: Drug level in rat hepatocytes treated with Methyl 3-(((3-(2-((5-Chloro-2-(((methoxycarbonyl)amino)-methyl)benzyl)amino)-2-oxoethyl)-4-methyl-2-oxo-5,6-dihydropyridin-1(2H)-yl)amino)methyl)benzoate assessed as esterase-mediated compound formation at 4 uM after 40 mins by ultraperformance liquid chromatographic method. The class given is ADME, cell-based. The following applies: isolated protein.

Data set [27] in a line: Apparent terminal half life in Han Wistar rat at 1 umol/kg, po administered via gavage by LC-MS/MS method. Conditions: in vivo, read-out: betat1/2(app) (converted). The class given is ADME, organism-based. The gist of the method:
(§2)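 Male Han Wistar rats, cannulated in the carotid artery for sampling and the jugular vein for i.v. dosing, one week before the study (two days before for intraduodenal dosing). Single doses: 0.5 µmol/kg i.v., or 1 µmol/kg by gavage or intraduodenally. Vehicles were 5% mannitol in water or DMA:TEG:water (1:1:1). Plasma sampled up to 24 h and analysed by LC-MS/MS. Non-compartmental analysis; means of n=3, with F from mean AUCinf.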

Data set [28] can be described thus: Cmax in Han Wistar rat at 1 umol/kg, po administered via gavage by LC-MS/MS method. The class given is ADME, organism-based. The arrangement: dose 1 umol/kg, route oral. The following applies: in vivo. The procedure, abridged: as §2
A short description of data set [29]: Cmax in Han Wistar rat at 1 umol/kg administered intraduodenally by LC-MS/MS method. The arrangement: dose 1 umol/kg, route intraduodenal. The following applies: in vivo. The data set is classed as ADME. The gist of the method:
as §2

The nature of data set [30]: AUCinfinity in Han Wistar rat assessed as 3-((3-(2-(2-(Aminomethyl)-5-chlorobenzylamino)-2-oxoethyl)-4-methyl-2-oxo-5,6-dihydropyridin-1(2H)-ylamino)methyl)benzoic acid formation at 1 umol/kg, po administered via gavage by LC-MS/MS method. The arrangement: dose 1 umol/kg, time infinity, route oral. The data set is classed as ADME, organism-based. Conditions: in vivo. The gist of the method: as §2

Data set [31] is described as follows: Bioavailability in Han Wistar rat assessed as 3-((3-(2-(2-(Aminomethyl)-5-chlorobenzylamino)-2-oxoethyl)-4-methyl-2-oxo-5,6-dihydropyridin-1(2H)-ylamino)methyl)benzoic acid formation at 1 umol/kg administered intraduodenally by LC-MS/MS method. The class given is ADME, organism-based. The following applies: in vivo, other. The gist of the method:
as §2

A short description of data set [32]: Apparent terminal half life in Han Wistar rat at 1 umol/kg administered intraduodenally by LC-MS/MS method. The data set is classed as ADME. The following applies: in vivo, read-out: betat1/2(app) (converted). The gist of the method: as §2
The nature of data set [33]: Prodrug conversion in human hepatocytes assessed as esterase-mediated formaldehyde formation at 4 uM after 40 mins by ultraperformance liquid chromatographic method. The class given is ADME, cell-based. Conditions: isolated protein. The gist of the method:
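Cryopreserved human hepatocytes at 10^6 viable cells/mL, thawed and pre-warmed 10 min at 37 °C. Compound added from CH3CN stock at 4 µM final. Incubated 40 min, then quenched in cold CH3CN, with compound-free incubations as blanks. Metabolites assigned by LC-MS product ion spectra.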

A short description of data set [34]: Oral bioavailability in Han Wistar rat assessed as 3-((3-(2-(2-(Aminomethyl)-5-chlorobenzylamino)-2-oxoethyl)-4-methyl-2-oxo-5,6-dihydropyridin-1(2H)-ylamino)methyl)benzoic acid formation at 1 umol/kg administered via gavage by LC-MS/MS method. The class given is ADME, organism-based. Conditions: in vivo. The procedure, abridged:
as §2

A short description of data set [35]: AUCinfinity in Han Wistar rat assessed as 3-((3-(2-(2-(Aminomethyl)-5-chlorobenzylamino)-2-oxoethyl)-4-methyl-2-oxo-5,6-dihydropyridin-1(2H)-ylamino)methyl)benzoic acid formation at 1 umol/kg administered intraduodenally by LC-MS/MS method. The data set is classed as ADME. The arrangement: dose 1 umol/kg, route intraduodenal, time infinity. Conditions: in vivo, other. The procedure, abridged: as §2

The conditions of data set [36]: rat, isolated protein, 40 min, 4 µM.

pIC50, pKi: −log10 of the molar value. ≈ marks a conversion by molar mass, not a printed value.

Here are results for five compounds from ChEMBL document CHEMBL4425130, “Macrocyclic Prodrugs of a Selective Nonpeptidic Direct Thrombin Inhibitor Display High Permeability, Efficient Bioconversion but Low Bioavailability” (J Med Chem, 2016).

Sequence of Serine protease 1 (P07477 whole entry): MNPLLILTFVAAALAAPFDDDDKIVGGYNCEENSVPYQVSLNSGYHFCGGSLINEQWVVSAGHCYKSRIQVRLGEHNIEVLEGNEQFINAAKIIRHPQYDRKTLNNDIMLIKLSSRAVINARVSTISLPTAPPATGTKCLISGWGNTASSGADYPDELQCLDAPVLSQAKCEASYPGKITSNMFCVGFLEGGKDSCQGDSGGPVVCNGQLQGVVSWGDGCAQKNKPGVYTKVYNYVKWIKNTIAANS
Sequence of Coagulation factor XI (P03951 19-387 limits assumed): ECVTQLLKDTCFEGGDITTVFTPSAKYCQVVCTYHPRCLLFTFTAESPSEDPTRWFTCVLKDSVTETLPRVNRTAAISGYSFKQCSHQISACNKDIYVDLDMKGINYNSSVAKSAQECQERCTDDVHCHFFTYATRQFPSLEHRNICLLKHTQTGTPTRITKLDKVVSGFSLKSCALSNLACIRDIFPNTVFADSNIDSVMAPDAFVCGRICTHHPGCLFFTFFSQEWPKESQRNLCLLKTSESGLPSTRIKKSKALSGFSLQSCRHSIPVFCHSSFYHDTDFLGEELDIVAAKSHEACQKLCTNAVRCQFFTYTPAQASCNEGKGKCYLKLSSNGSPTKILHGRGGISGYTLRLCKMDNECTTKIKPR
Sequence of Coagulation factor XI (P03951 388-625 limits assumed): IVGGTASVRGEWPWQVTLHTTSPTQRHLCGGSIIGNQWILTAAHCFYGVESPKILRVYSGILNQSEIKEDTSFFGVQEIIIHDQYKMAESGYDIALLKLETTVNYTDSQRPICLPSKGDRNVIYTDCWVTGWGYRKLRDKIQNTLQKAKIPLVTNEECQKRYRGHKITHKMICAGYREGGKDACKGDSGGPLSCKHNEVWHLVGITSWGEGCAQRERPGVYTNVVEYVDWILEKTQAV
Sequence of Coagulation factor X (P00742 41-179 limits assumed): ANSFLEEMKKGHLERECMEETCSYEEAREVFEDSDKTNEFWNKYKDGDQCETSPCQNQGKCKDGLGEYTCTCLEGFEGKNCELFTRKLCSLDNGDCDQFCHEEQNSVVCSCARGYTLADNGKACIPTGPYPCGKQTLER
Sequence of Coagulation factor X (P00742 235-488 limits assumed): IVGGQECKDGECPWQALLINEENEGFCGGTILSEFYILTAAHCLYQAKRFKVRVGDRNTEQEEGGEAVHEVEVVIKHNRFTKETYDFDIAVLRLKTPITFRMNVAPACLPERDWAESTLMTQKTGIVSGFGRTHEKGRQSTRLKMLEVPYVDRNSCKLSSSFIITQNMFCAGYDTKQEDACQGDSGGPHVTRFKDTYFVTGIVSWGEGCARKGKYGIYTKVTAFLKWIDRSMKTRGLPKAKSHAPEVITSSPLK

As to `CC1=C2CC(=O)NCc3cc(Cl)ccc3CNC(=O)OC(C)OC(=O)c3cccc(c3)CNN(CC1)C2=O` (stereo unspecified), in data set [1], the Papp A→B at 10 µM was 45 ×10⁻⁶ cm/s. The Drug metabolism result in data set [2] is listed as “Metabolite_Notdetected”; in data set [3], “Metabolite_Detected”; in data set [7], “Metabolite_Detected”; in data set [8], “Metabolite_Detected”. This compound returned a solubility at 24 h in [4] of 340 µM (≈ 184 µg/mL). Besides, the logD at 3 h in data set [5] turned out to be 2.6. Also, in data set [6], the efflux ratio at 10 µM stood at 4.8.

`CC1=C(CC(=O)NCc2cc(Cl)ccc2CN)C(=O)N(NCc2ccccc2)CC1`: the pKi in [9] was less than 4.54; in data set [11] it was less than 4.77; in data set [12], less than 4.72; in [16], less than 5.27; in data set [17] it was less than 4.72; in [20] it was less than 4.48. The negative-log Ki (pKi) in data set [24] was 9.30. The Ratio Ki in data set [10], in data set [14], in [19], in data set [22], in data set [23] and in data set [25] was more than 1000 each time. The pIC50 in [13] was 7.14; in [18], 4.89; in data set [21] it was 6.17. For the same compound, the microsomal CLint at 1 µM in data set [15] came to 150 µL/min/mg.

Regarding `CC1=C(CC(=O)NCc2cc(Cl)ccc2CNC(=O)OC(C)(C)C)C(=O)N(NCc2cccc(C(=O)O)c2)CC1`, in data set [26], the Drug metabolism entry is reported as “Metabolite_Detected”.

As for `CC1=C2CC(=O)NCc3cc(Cl)ccc3CNC(=O)OCOC(=O)c3cccc(c3)CNN(CC1)C2=O`, the half-life was 67.2 min in [27] and 6.6 min in data set [32]. In addition, the Papp A→B at 10 µM in [1] turned out to be 48 ×10⁻⁶ cm/s. Besides, the Cmax was determined as 11 nM in [28] and 108 nM in [29]. Moreover, the Drug metabolism result is “Metabolite_Notdetected” in [2]; “Metabolite_Detected” in data set [3]; “Metabolite_Detected” in [33]; “Metabolite_Detected” in data set [7]; “Metabolite_Detected” in data set [8]. Besides, the negative-log Ki (pKi) in data set [16] is less than 5.27; in data set [24], 6.70. The values for the AUC in data set [30] and in data set [35] were 0.0127 µM·h and 0.0081 µM·h, respectively. Further, the F is 1.6% in [31] and 2.5% in data set [34]. The same compound yielded a solubility at 24 h in data set [4] of 120 µM (≈ 63.2 µg/mL). Further, in data set [5], the logD at 3 h came to 2.3. Moreover, the efflux ratio at 10 µM in data set [6] stood at 5.6.

Consider `C=O` [FORMALDEHYDE], for which the Drug metabolism result in data set [36] is “Metabolite_Detected”.
